Source: ChEMBL document CHEMBL3098084, “Synthesis and preliminary evaluation of a new fluorine-18 labelled triazine derivative for PET imaging of cannabinoid CB2 receptor” (Bioorg Med Chem Lett, 2014)

Columns and labels:
Cannabinoid receptor 2 [1] = target: T1, Cannabinoid receptor 2 (Homo sapiens, UniProt P34972); experiment: Binding affinity to human CB2 receptor expressed in CHO cells; type: cell-based
Cannabinoid receptor 2 [2] = target: T1, Cannabinoid receptor 2; experiment: Agonist activity at human CB2 receptor expressed in CHO CRE-luc cells; type: functional, cell-based
[3] = Apparent terminal half life in CD-1 mouse at 3 mg/kg, iv; type: ADME, organism-based; design: dose 3 mg/kg, route intravenous; details: in vivo, read-out: betat1/2(app) (converted)
Procedure, shortened: (§1)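 Male CD1 mice got a single intravenous dose of 3 mg/kg. Drug levels were measured in plasma and brain. The first sampling time was 5 min post-dose. Apparent terminal half-life and brain/plasma AUC(0-inf) were derived from the concentration-time profiles.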

[4] = Cmax in brain of CD-1 mouse at 3 mg/kg, iv after 5 mins; type: ADME, organism-based; design: dose 3 mg/kg, route intravenous; procedure, shortened: as §1
Brain = experiment: Drug uptake in whole brain of baboon neuroinflammation model at 110 +/- 34 MBq, iv after 20 mins by PET imaging analysis; type: ADME, organism-based; details: papio anubis, in vivo
Procedure, shortened: (§2)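 Baboons (Papio anubis) received [¹⁸F]-d₂-3 (110 34 MBq) iv. PET images were acquired over 180 min on a Siemens Biograph mCT camera with arterial blood sampling. Regional time-activity curves (frontal, occipital, temporal and parietal cortex, cerebellum) were expressed as SUV, and whole-brain uptake as percent injected dose. Where used, LPS (0.05 or 0.1 mg/kg) was given iv 4 h before the radiotracer.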

[5] = Drug uptake in occipital cotrex of baboon neuroinflammation model at 110 +/- 34 MBq, iv after 20 mins by PET imaging analysis; type: ADME, organism-based, Occipital cortex; details: papio anubis, in vivo; procedure, shortened: as §2
[6] = Drug uptake in cerebellum of baboon neuroinflammation model at 110 +/- 34 MBq, iv after 20 mins by PET imaging analysis; type: ADME, organism-based; details: papio anubis, in vivo; procedure, shortened: as §2
[7] = Drug metabolism in baboon neuroinflammation model plasma assessed as compound remaining at 110 +/- 34 MBq, iv after 180 mins by HPLC analysis; type: ADME, organism-based; details: papio anubis, read-out: Stability
Procedure, shortened: (§3)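 Radiotracer [¹⁸F]-d₂-3 (110 34 MBq) was given iv to rhesus macaque or baboon, with arterial blood sampled over 180 min. Parent fraction in plasma was determined by reverse-phase HPLC in a subset of samples. Where used, LPS (0.05 or 0.1 mg/kg) was given iv 4 h before the radiotracer.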

[8] = Drug uptake in temporal cotrex of baboon neuroinflammation model at 110 +/- 34 MBq, iv after 20 mins by PET imaging analysis; type: ADME, organism-based, Temporal cortex; details: papio anubis, in vivo; procedure, shortened: as §2
[9] = Drug metabolism in baboon neuroinflammation model plasma assessed as compound remaining at 110 +/- 34 MBq, iv administered 180 mins post LPS-challenge by HPLC analysis; type: ADME, organism-based; details: papio anubis, read-out: Stability; procedure, shortened: as §3
[10] = Drug uptake in perietal cotrex of baboon neuroinflammation model at 110 +/- 34 MBq, iv after 20 mins by PET imaging analysis; type: ADME, organism-based, Parietal cortex; details: papio anubis, in vivo; procedure, shortened: as §2
[11] = Drug metabolism in rhesus monkey plasma assessed as compound remaining at 110 +/- 34 MBq, iv after 180 mins by HPLC analysis; type: ADME, organism-based, Macaca mulatta; details: read-out: Stability; procedure, shortened: as §3
[12] = Drug uptake in frontal cortex of baboon neuroinflammation model at 110 +/- 34 MBq, iv after 20 mins by PET imaging analysis; type: ADME, organism-based; details: papio anubis, in vivo; procedure, shortened: as §2
Cannabinoid receptor 1 = Cannabinoid receptor 1 (Homo sapiens, UniProt P21554); experiment: Binding affinity to human CB1 receptor
Chain of Cannabinoid receptor 1 (P21554 whole entry): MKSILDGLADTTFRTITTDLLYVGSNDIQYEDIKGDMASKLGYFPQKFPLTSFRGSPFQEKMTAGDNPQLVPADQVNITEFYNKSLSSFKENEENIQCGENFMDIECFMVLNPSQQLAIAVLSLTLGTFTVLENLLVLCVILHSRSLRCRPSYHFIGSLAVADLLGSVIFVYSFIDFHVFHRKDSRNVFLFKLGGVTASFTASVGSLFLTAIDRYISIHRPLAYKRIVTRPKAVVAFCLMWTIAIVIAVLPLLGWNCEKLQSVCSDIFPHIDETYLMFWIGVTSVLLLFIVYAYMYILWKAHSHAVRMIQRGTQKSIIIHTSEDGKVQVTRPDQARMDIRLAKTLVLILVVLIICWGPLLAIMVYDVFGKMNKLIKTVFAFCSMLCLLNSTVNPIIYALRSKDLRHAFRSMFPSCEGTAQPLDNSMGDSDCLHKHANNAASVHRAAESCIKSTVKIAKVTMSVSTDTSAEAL

Cannabinoid receptor 2 [13] = target: T1, Cannabinoid receptor 2; experiment: Binding affinity to human CB2 receptor

T1 sequence (P34972 whole entry): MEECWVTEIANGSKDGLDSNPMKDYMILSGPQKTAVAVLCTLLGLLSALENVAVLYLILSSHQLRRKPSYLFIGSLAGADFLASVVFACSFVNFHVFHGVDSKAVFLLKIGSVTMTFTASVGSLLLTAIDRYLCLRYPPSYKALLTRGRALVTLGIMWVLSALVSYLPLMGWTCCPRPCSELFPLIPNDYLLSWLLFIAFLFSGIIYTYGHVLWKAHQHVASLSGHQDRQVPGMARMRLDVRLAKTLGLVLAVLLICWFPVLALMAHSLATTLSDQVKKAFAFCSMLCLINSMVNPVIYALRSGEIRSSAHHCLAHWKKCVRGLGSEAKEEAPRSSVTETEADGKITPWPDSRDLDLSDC

CC(C)(O)c1cc(-c2nc(NCCc3ccc(F)cc3)nc(OCF)n2)ccc1Cl
IC50 (Cannabinoid receptor 2 [1]): 1.4 nM
EC50 (Cannabinoid receptor 2 [2]): 0.78 nM
half-life [3]: 57.6 min
Cmax [4]: 2300 ng/g

[2H]C([2H])([18F])Oc1nc(NCCc2ccc(F)cc2)nc(-c2ccc(Cl)c(C(C)(C)O)c2)n1
Drug uptake (Brain): 0.5 %ID
SUV [5]: 0.7 g/mL
SUV [6]: 0.7 g/mL
remaining at 3 h [7]: 35%
SUV [8]: 0.7 g/mL
remaining at 3 h [9]: 15%
SUV [10]: 0.7 g/mL
remaining at 3 h [11]: 35%
SUV [12]: 0.7 g/mL

COc1nc(NCCc2ccc(F)cc2)nc(-c2ccc(Cl)c(C(C)(C)O)c2)n1
IC50 (Cannabinoid receptor 1): 300 nM
IC50 (Cannabinoid receptor 2 [13]): 0.58 nM
